This assay has as its system Plasmodium falciparum. Kind of assay: In vitro activity against Plasmodium falciparum. Type of assay: functional, organism-based. The method, boiled down:
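P. falciparum cultures at 0.3-0.5% parasitemia (percentage of infected erythrocytes) exposed to drug for one parasite cycle (48 h). Some drugs were dissolved in DMSO, then diluted in culture medium (final DMSO ≤0.25%). [3H]hypoxanthine was then added for 18 h to measure viability. IC50 is 50% inhibition of parasite growth, given as the mean of at least two independent experiments in triplicate using different stock solutions.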
As usually defined, the IC50 is the concentration that inhibits the measured activity by half. The compound `CCCCCCCCCCCCCCCC[N+](CC)(CC)CC` yielded an IC50 of 140 nM.

For `CCCCCCCCCCCC[N+](C)(C)CCCCCCCCCCCCCCCC[N+](C)(C)CCCCCCCCCCCC`, the IC50 came out at 1800 nM.

Take `CCCCCCCC[N+](C)(C)CCO`: inhibition was half-maximal at 3850 nM (IC50).

For the compound `CCCCCCCCCCCC[N+](C)(C)CCCCCC[N+](C)(C)CCCCCCCCCCCC`, the IC50 turned out to be 220 nM.

Take `CC[N+](CC)(CC)CCCCCCCCCCCC[N+](CC)(CC)CC`: the IC50 stood at 45 nM.

With `C=CC[N+](C)(CC=C)CCCCCCCCCCCC`, the IC50 came out at 140 nM.

`C#CCC[N+](C)(C)CCCCCCCCCCCC` displayed an IC50 of 230 nM.

Compound `C#CC[N+](C)(CC#C)CCCCCCCCCCCC` returned an IC50 of 380 nM.

The compound `C#CC[N+](C)(C)CCCCCCCCCCCC` yielded an IC50 of 360 nM.

For `CCCCC[N+](C)(C)CC(C)O` (stereo unspecified), the IC50 came out at 115000 nM.

Regarding `C=CC[N+](C)(C)CCCCCCCCCCCC`, half-maximal inhibition (IC50) required 270 nM.

For `CCCCCCCCCCCC[N+](C)(C)CCCCCCCCCCCC[N+](C)(C)CCCCCCCCCCCC`, the midpoint of inhibition, the IC50, lay at 180 nM.

As for `CCCCCCCCCCCCCCCC[N+]1(C)CCCC1`, the IC50 worked out at 420 nM.

On to `CCCCCC[N+](CC)(CC)CC`, for which the IC50 was 9700 nM.

Regarding `CCCCCCCCCCCCCC[N+]1(C)CCCC1`, it took 270 nM to reach half-maximal inhibition (IC50).

As for `CCCCCC[N+]1(C)CCCC1`, the IC50 turned out to be 26000 nM.

For `CC[N+](CC)(CC)CCCCCC[N+](CC)(CC)CCCCCC[N+](CC)(CC)CC`, half-maximal inhibition (IC50) required 800000 nM.

As for `CCCCCCCCCCCC[N+](C)(C)C(C)C(O)c1ccccc1` (stereo unspecified), the IC50 is 670 nM.

`CCCCCCCC[N+](C)(C)C` registered an IC50 of 5000 nM.

`CC[N+](CC)(CC)CCCCCCCCCCCCCCCCCCCCC[N+](CC)(CC)CC` came in with an IC50 of 0.003 nM.

In the case of `C[N+](C)(C)CCCCCCCCc1ccccc1`, the IC50 was 620 nM.

Compound `C[N+]1(CCCCCCCCCCCC[N+]2(C)CCCC2)CCCC1` came in with an IC50 of 13 nM.

As for `CCCCCCCCCCCCCCCCCC[N+](CC)(CC)CC`, the midpoint of inhibition, the IC50, lay at 270 nM.

On to `CCCCCCCCCCCC[N+]1(C)CCCC1`, for which half-maximal inhibition (IC50) required 220 nM.

On to `C[N+](C)(C)CCCCCCCCCCCCCCCC[N+](C)(C)C`, for which the IC50 was 4 nM.

Regarding `C#CCC[N+](C)(C)CCCCCCCCCCCC[N+](C)(C)CCC#C`, the midpoint of inhibition, the IC50, lay at 44 nM.

`CCCCCCCCCCCC[N+](C)(C)CCC[N+](C)(C)CCCCCCCCCCCC`: the IC50 was found to be 10800 nM.

Turning to `C=CC[N+](CC)(CC)CCCCCCCCCCCC[N+](CC)(CC)CC=C`, the IC50 came to 5.3 nM.

The compound `CCCCCCCCCCCCCCCC[N+](C)(C)CCO` had an IC50 of 810 nM.

On to `CC[N+](CC)(CC)CCCCCCCCCCCCCCCC[N+](CC)(CC)CC`, for which 1.6 nM corresponded to half-maximal inhibition (IC50).

`CC[N+](CC)(CC)CCCCCCCC[N+](CC)(CC)CC` showed an IC50 of 540 nM.

The compound `CC[N+](CC)(CCO)CCCCCCCCCCCCCCCC[N+](CC)(CC)CCO` returned an IC50 of 4.9 nM.

The compound `C[N+]1(CCCCCCCCCCCCCCCC[N+]2(C)CCCC2)CCCC1` yielded an IC50 of 0.64 nM.

`C#CC[N+](C)(C)CCCCCCCCCCCC[N+](C)(C)CC#C` yielded an IC50 of 7.6 nM.

In the case of `CCCCCCCCCCCC[N+](C)(C)CC(C)O` (stereo unspecified), the IC50 worked out at 430 nM.

`C[N+]1(CCCCCCCCCCCCCC[N+]2(C)CCCC2)CCCC1`: the IC50 came out at 1.1 nM.

Source of the values: ChEMBL document CHEMBL1133585, “Antimalarial activity of compounds interfering with Plasmodium falciparum phospholipid metabolism: comparison between mono- and bisquaternary ammonium salts” (J Med Chem, 2000).
